Rows were chosen to be rich in hits. Some 1.5% of all compounds tested hit in one or more screens of this group.
CCR6 antag = CCR6 receptor antagonists, primary screen, cell-based, CHO-K1, luminescence, beta-arrestin, uHTS | CHO-K1 CCR6 PathHunter beta-arrestin, CCL20-stimulated | inhibition, % at 20 µM | 340,000 compounds, 0.49% hits | AID 493098, 2011;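 active means compounds whose inhibition of the agonist-driven luminescence signal at 20 µM reaches about 50%, limit read from the data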;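 further: cells stimulated with CCL20 at 14 nM final; plate controls were DMSO with CCL20 for no effect and DMSO without agonist for full effect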
APJ antag = antagonists of human apelin receptor APJ, primary screen, CHO-K1 cells, beta-arrestin complementation, luminescence; P35414; inhibition, % at 20 µM; 330,000 compounds, 0.32% hits; AID 2521, 2010;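 active means inhibition above about 40% at 20 µM, limit read from the data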;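 further: cells challenged with 10 nM apelin-13 agonist together with compound; plate controls were apelin-13 plus DMSO wells for no effect and DMSO wells lacking apelin-13 for full effect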
EBI2 antag = EBI2 receptor antagonists, beta-arrestin recruitment, primary screen, cell-based, luminescence, 7a,25-OHC stimulation, uHTS | G-protein coupled receptor 183 (Homo sapiens), P32249 | 7a,25-OHC stimulated | inhibition, % at 5 µM | 360,000 compounds, 0.81% hits | AID 651636, 2012; in the data active means inhibition above about 38%;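 further: enzyme fragment complementation signal reports receptor beta-arrestin coupling in cells; 0% = agonist plus DMSO wells and 100% = wells without agonist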
Target sequence (P32249 whole entry, looked up, the tested form may be a part): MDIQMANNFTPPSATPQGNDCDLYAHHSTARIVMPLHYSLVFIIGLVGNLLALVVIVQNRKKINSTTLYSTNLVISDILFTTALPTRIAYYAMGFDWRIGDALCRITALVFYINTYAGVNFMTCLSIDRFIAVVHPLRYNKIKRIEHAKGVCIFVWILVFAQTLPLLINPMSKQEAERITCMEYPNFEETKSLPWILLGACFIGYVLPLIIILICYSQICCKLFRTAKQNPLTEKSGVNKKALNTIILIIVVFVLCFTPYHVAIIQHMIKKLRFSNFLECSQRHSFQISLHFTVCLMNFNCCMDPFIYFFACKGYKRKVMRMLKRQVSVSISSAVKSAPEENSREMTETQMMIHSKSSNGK
APJ ag = agonists of human apelin receptor APJ, primary screen, CHO-K1 cells, PathHunter beta-arrestin, luminescence. 330,000 compounds, 0.11% hits. P35414. activation, % at 20 µM. 0% DMSO wells, 100% apelin. AID 2520, 2010;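 active means activation more than six SD over the plate average, tested at 20 µM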;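 further: 0% = DMSO alone and 100% = apelin-13 at 10 nM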
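Assay system: engineered CHO-K1 APJ arrestin reporter cells; Amount: 1000 CHO-K1 reporter cells seeded per well; Dosing: one dose, 20 µM compound, 1% DMSO; Times: compound stimulation 90 min at 25 °C, detection 60 min; Measured by: luminescent beta-gal fragment complementation, chemiluminescent substrate; Read-out: APJ–arrestin association signal; Controls: DMSO vs Apelin-13 10 nM.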
CXCR6 inh = CXCR6 receptor inhibitors, primary screen, cell-based, beta-arrestin, luminescence, CHO-K1 PathHunter, 1536-well | inhibition, % at 20 µM | 360,000 compounds, 0.36% hits; in the data active means inhibition above about 34%, passing the limit was not always enough;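 further: antagonist mode with CXCL16 agonist at 10 nM final; 0% = 10 nM CXCL16 with DMSO and 100% = unstimulated wells without agonist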
EBI2 conf = EBI2 antagonist hit retest, beta-arrestin, confirmation, cell-based, single concentration, luminescence, 7a,25-OHC stimulation | shares compounds with EBI2 antag | 7a,25-OHC antagonism | 2,400 compounds, 29% hits | inhibition, % at 5 µM | AID 651997, 2013;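 active means inhibition of at least 50%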
EBI2 ag = EBI2 agonist activity of antagonist hits, confirmation, counter-screen for EBI2 antagonist project, cell-based, single concentration, agonist mode, luminescence; shares compounds with EBI2 antag; EBI2-expressing cells, 60 min; 0% vehicle, 100% 7α,25-dihydroxycholesterol control; activation, % at 5 µM; 2,400 tested, under 10 active; AID 652000, 2013;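 active means activation of at least 50%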
bGal counter = E. coli beta-galactosidase enzyme inhibition, confirmation, counter-screen for EBI2 antagonist project, biochemical, luminescence, single concentration | 2,400 compounds, 1% hits | inhibition, % at 5 µM | shares compounds with EBI2 antag | AID 652176, 2013 | purified beta-galactosidase, luminescent Galacton Star, 15 min;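 active means replicate-average signal at least 3 plate SD below neutral wells, shown as high inhibition, flagging enzyme-inhibiting false positives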;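 further: 0% = DMSO wells with enzyme and 100% = wells lacking enzyme; higher means stronger loss of beta-gal luminescence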
An asterisk follows results filed as active.

What do the screens show for `C[N+](C)(C)CCCC(=O)c1ccc2c(c1)OCO2`?
CCR6 antag: -6; APJ antag: -2; EBI2 antag: -17; APJ ag: 3; CXCR6 inh: -8

Results for Cc1ccc(CNC(=O)Cn2nnc(C(=O)Nc3cccc(C)c3C)c2N)cc1 ?
CCR6 antag: 15; APJ antag: 14; EBI2 antag: -5; APJ ag: -3; CXCR6 inh: -6

Results for O=C(COc1ccc(Cl)cc1)N1CCN(c2ncccn2)CC1 ?
CCR6 antag: -14; APJ antag: -22; EBI2 antag: 73*; APJ ag: -5; CXCR6 inh: -3; EBI2 conf: 58*; EBI2 ag: 2; bGal counter: -2

Results for COc1ccc(CCNC(=O)c2ccc(OCc3c(C)noc3C)c(OC)c2)cc1 ?
CCR6 antag: 6; APJ antag: 2; EBI2 antag: -5; APJ ag: 1; CXCR6 inh: 3

What do the screens show for `COc1cc2ccccc2cc1C(=O)Nc1ccc(C)cc1`?
CCR6 antag: -15; APJ antag: 4; EBI2 antag: 31; APJ ag: -1; CXCR6 inh: 5

What do the screens show for `CC1CCN(c2nc(/C=C/c3ccccc3)nc3ccccc23)CC1`?
CCR6 antag: 17; APJ antag: -1; EBI2 antag: 4; APJ ag: -1; CXCR6 inh: -6

Results for O=C(Nc1cc(C(F)(F)F)ccc1N1CCOCC1)c1ccc2ccccc2n1 ?
CCR6 antag: 6; APJ antag: 21; EBI2 antag: 44*; APJ ag: -3; CXCR6 inh: 1; EBI2 conf: 31; EBI2 ag: 1; bGal counter: 10

Results for CCN(CC)CCSc1nnc2c3cc(C)ccc3n(Cc3ccccc3)c2n1 ?
CCR6 antag: 17; APJ antag: 19; EBI2 antag: 74*; APJ ag: -2; CXCR6 inh: 2; EBI2 conf: 52*; EBI2 ag: 1; bGal counter: -1

What do the screens show for `O=[N+]([O-])c1ccc(N/N=C/c2cn(-c3ccccc3)nc2-c2ccccc2)cc1`?
CCR6 antag: 29; APJ antag: 26; EBI2 antag: 44*; APJ ag: -3; CXCR6 inh: 16; EBI2 conf: 17; EBI2 ag: -1; bGal counter: 8

Results for Clc1ccccc1CSc1cnnc2ccccc12 ?
CCR6 antag: 26; EBI2 antag: 14; CXCR6 inh: 7

How did O=C1C=C(c2ccc3ccccc3c2)C[C@@H](c2ccc(F)cc2)C1 do in these assays?
CCR6 antag: 5; APJ antag: -12; EBI2 antag: 77*; APJ ag: -2; CXCR6 inh: 4; EBI2 conf: 43; EBI2 ag: -1; bGal counter: -8

Results for CCOc1ccc(S(=O)(=O)N2CCN(S(=O)(=O)c3ccc(C(C)=O)cc3)CC2)cc1 ?
CCR6 antag: 10; APJ antag: 8; EBI2 antag: 8; APJ ag: -2; CXCR6 inh: -3

Results for O=c1[nH]c2ccc(Br)cc2o1 ?
CCR6 antag: 7; EBI2 antag: 6; CXCR6 inh: -1

What do the screens show for `COCCCn1c(SCc2ccccc2)nc2cc(OC)c(OC)cc2c1=N`?
CCR6 antag: 38; APJ antag: 12; EBI2 antag: 54*; APJ ag: -2; CXCR6 inh: -8; EBI2 conf: 48; EBI2 ag: -1; bGal counter: -2

What do the screens show for `O=C(c1cc2cc(Cl)ccc2[nH]1)N1CCN(C(=O)c2ccco2)CC1`?
CCR6 antag: -9; APJ antag: -10; EBI2 antag: 73*; APJ ag: 4; CXCR6 inh: -5; EBI2 conf: 49; EBI2 ag: -1; bGal counter: -7

Bioassay records as filed in PubChem BioAssay.
